From ChEMBL document CHEMBL4052607 (J Med Chem, 2017)
Calls of active or inactive are those of the source. The rule behind the calls is not given here.

Tests used:
D(2) dopamine receptor [1] = molecular target: T1, D(2) dopamine receptor (Homo sapiens, UniProt P14416); test: Agonist activity at D2 long receptor (unknown origin) expressed in CHOK1 cells assessed as beta-arrestin recruitment up to 30 uM after 90 mins by DiscoveRx PathHunter assay; format: cell-based
Procedure, shortened: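 Agonist mode in CHO-K1 cells expressing D2R long isoform fused to a β-galactosidase fragment, with β-arrestin-2 carrying the complementary fragment. Compound in PBS plus 0.2 μM sodium metabisulfite was preincubated 90 min at 37°C. PathHunter reagent was then added for 30 min at RT and luminescence read. RLU were normalized to the response at maximal dopamine.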

D(3) dopamine receptor [2] = molecular target: T2, D(3) dopamine receptor (Homo sapiens, UniProt P35462); test: Displacement of [3H]N-methylspiperone from human D3 receptor expressed in HEK293 cell membranes after 1 hr by liquid scintillation counting analysis
T2 sequence (P35462 whole entry): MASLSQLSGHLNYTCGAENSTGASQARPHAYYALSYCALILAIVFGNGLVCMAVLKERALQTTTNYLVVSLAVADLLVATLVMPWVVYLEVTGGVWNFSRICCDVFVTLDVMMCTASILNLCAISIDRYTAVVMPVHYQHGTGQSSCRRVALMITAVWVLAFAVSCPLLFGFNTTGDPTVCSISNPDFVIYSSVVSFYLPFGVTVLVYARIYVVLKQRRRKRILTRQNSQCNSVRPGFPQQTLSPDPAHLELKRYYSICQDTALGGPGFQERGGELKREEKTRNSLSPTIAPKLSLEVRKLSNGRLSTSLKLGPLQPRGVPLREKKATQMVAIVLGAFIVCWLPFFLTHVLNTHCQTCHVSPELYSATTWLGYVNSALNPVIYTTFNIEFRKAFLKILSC

D(2) dopamine receptor [3] = molecular target: T1, D(2) dopamine receptor; test: Antagonist activity at D2 long receptor (unknown origin) expressed in CHOK1 cells assessed as inhibition of dopamine induced beta-arrestin recruitment after 90 mins by DiscoveRx PathHunter assay; format: cell-based
D(3) dopamine receptor [4] = molecular target: T2, D(3) dopamine receptor
Homo sapiens = species: Homo sapiens; test: Selectivity ratio of Ki for human D2 receptor to Ki for human D3 receptor
Procedure, shortened: (§1)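 Membranes from HEK293 cells stably expressing hD2R (long) or hD3R, 10 μg protein per tube, were incubated with 0.4 nM [3H]N-methylspiperone in EBSS with 0.2 mM sodium metabisulfite. Compound was tested over 13 half-log steps, 10 μM to 10 pM, in triplicate for 1 h at RT. Nonspecific binding was set with 10 μM (+)-butaclamol. Bound ligand was collected on PEI-soaked GF/B filters and counted by scintillation. Ki came from Cheng-Prusoff, at least 3 experiments.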

D(2) dopamine receptor [5] = molecular target: T1, D(2) dopamine receptor; test: Displacement of [3H]N-methylspiperone from human D2L receptor expressed in HEK293 cell membranes after 1 hr by liquid scintillation counting analysis; procedure, shortened: as §1

T1 sequence (P14416 whole entry, the tested form may be a part, canonical isoform): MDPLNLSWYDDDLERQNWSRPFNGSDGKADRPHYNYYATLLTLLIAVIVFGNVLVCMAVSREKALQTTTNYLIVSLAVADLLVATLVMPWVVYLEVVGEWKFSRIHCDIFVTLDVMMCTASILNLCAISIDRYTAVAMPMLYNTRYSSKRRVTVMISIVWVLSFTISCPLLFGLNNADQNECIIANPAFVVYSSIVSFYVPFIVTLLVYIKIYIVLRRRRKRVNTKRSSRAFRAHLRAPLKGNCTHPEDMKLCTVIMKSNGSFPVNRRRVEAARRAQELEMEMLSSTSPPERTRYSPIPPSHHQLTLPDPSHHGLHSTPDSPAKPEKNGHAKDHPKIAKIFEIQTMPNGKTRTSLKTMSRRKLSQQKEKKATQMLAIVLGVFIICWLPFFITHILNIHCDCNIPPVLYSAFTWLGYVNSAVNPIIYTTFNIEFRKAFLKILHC

Compound | Activity (D(2) dopamine receptor [1]) | Ki (D(3) dopamine receptor [2]) | Kb (D(2) dopamine receptor [3]) | pKb (D(2) dopamine receptor [3]) | pKb (D(3) dopamine receptor [4]) | Ratio Ki (Homo sapiens) | Ki (D(2) dopamine receptor [5])
N#Cc1ccc2c(c1)CCN(CC[C@H]1CC[C@H](NC(=O)c3ccnc4ccccc34)CC1)C2 | inactive |  |  |  |  |  | 
N#Cc1cccc(N2CCNCC2)c1 | inactive | 0.581 µM | 2.09 µM | 5.68 | 5.42 | 8.4 | 4.89 µM
N#Cc1ccc2c(c1)CNCC2 | inactive | 1.52 µM | 4.27 µM | 5.37 | 5.49 | 7.5 | 11.4 µM
